The first experiment has as its target Sodium-dependent serotonin transporter (Rattus norvegicus, UniProt P31652). In words: Inhibition of [3H]paroxetine (0.2 nM) binding to 5-HT transporter. Summed up: (§1)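 IC50 is taken as inhibition of specific binding. Values are mean ± standard error of three or four experiments, with triplicate determinations at each concentration.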
Chain of Sodium-dependent dopamine transporter (P23977 whole entry): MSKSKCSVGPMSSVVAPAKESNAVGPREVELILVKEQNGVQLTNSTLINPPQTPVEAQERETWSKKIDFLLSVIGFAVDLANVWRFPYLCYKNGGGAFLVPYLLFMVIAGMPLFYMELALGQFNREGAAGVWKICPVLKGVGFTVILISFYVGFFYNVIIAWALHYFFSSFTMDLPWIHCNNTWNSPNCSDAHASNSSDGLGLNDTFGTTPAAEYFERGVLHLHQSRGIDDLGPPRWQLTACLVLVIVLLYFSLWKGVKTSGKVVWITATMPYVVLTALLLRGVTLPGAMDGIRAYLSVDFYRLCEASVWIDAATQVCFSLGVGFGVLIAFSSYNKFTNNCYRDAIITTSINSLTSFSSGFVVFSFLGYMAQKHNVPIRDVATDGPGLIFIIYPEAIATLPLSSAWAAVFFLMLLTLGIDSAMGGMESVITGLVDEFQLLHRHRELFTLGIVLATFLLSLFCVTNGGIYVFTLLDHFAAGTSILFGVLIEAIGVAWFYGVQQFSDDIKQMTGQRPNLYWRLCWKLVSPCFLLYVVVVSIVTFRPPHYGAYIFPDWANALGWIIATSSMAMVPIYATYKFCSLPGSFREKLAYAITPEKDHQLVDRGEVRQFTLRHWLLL
Chain of Norepinephrine transporter (Q9WTR4 whole entry): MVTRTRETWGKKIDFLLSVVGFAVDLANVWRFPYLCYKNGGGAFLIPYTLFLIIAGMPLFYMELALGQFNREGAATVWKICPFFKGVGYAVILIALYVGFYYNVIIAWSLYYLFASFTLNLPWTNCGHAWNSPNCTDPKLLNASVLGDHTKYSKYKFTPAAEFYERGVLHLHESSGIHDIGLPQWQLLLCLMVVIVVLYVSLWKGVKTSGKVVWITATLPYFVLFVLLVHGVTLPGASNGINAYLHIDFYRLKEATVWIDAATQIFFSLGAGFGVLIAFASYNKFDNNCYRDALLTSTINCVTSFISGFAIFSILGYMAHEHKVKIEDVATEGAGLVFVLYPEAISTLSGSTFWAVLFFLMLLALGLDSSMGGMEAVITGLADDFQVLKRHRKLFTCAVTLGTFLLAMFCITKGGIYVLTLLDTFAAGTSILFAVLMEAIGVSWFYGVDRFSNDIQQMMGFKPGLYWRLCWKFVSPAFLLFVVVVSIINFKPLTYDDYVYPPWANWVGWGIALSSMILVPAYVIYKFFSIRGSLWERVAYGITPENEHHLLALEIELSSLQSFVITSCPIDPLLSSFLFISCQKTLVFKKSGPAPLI
Chain of Sodium-dependent serotonin transporter (P31652 whole entry): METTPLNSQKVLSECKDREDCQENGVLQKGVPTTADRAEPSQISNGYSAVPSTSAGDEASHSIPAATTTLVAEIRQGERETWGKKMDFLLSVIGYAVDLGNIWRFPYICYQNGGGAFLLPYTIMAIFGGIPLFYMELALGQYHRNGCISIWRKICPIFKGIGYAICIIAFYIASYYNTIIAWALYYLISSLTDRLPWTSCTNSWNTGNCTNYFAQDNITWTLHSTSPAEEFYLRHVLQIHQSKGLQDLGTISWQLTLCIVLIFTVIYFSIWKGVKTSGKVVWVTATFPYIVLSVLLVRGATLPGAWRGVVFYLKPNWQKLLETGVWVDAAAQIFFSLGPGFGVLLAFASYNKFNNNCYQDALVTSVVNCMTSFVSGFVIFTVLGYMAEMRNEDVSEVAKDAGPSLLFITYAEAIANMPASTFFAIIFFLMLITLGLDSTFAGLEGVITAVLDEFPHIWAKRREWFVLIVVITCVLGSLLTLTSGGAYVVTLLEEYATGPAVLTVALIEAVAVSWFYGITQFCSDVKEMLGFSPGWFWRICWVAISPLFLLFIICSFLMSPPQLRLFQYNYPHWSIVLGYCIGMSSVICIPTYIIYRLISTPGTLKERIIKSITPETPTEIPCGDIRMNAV
The compound `Fc1ccc([C@@H]2CC3CCC(N3)[C@@H]2COc2ccc3c(c2)OCO3)cc1` (stereo partly specified) showed an IC50 of 55.8 nM.
`Fc1ccc([C@H]2CC3CCC(N3)[C@@H]2COc2ccc3c(c2)OCO3)cc1` (stereo partly specified) returned an IC50 of 90 nM.
Still for that read-out and setting: then `CN1C2CC[C@@H]1C[C@H](c1ccc(F)cc1)[C@H]2COc1ccc2c(c1)OCO2`, with 52.9 nM; and `CN1C2CC[C@@H]1[C@H](COc1ccc3c(c1)OCO3)[C@H](c1ccc(F)cc1)C2`, with 447 nM; and `CN1C2CC[C@@H]1[C@@H](COc1ccc3c(c1)OCO3)[C@H](c1ccc(F)cc1)C2`, with 88.1 nM.
Still for that read-out and setting: for `CN1C2CC[C@@H]1C[C@H](c1ccc(F)cc1)[C@@H]2COc1ccc2c(c1)OCO2` the value was 294 nM.
Same read-out and setting: then `CN1C2CC[C@@H]1C[C@@H](c1ccc(F)cc1)[C@@H]2COc1ccc2c(c1)OCO2`, with 422 nM.
In the case of `CN1C2CC[C@@H]1[C@@H](COc1ccc3c(c1)OCO3)[C@@H](c1ccc(F)cc1)C2`, the IC50 is 178 nM.
`Fc1ccc([C@H]2CC3CCC(N3)[C@H]2COc2ccc3c(c2)OCO3)cc1` (stereo in doubt; 4a) displayed an IC50 of 480 nM. This IC50 is about 2.7-fold higher than that of the compound before.
For `Fc1ccc([C@@H]2CC3CCC(N3)[C@H]2COc2ccc3c(c2)OCO3)cc1` (stereo in doubt; 4c), the half-inhibitory concentration (IC50) worked out at 5.62 nM.
The same measure, in the same setting: then `Fc1ccc([C@@H]2CC3CCC(N3)[C@H]2COc2ccc3c(c2)OCO3)cc1` (stereo in doubt; 4d), with 424 nM; and `Fc1ccc([C@H]2CC3CCC(N3)[C@H]2COc2ccc3c(c2)OCO3)cc1` (stereo in doubt; 4f), with 19 nM.

A further experiment concerns the target Norepinephrine transporter (Rattus norvegicus, UniProt Q9WTR4). In words: Inhibition of [3H]nisoxetine (0.5 nM) binding to Noradrenaline transporter. Summed up:
as §1
`Fc1ccc([C@@H]2CC3CCC(N3)[C@@H]2COc2ccc3c(c2)OCO3)cc1` (stereo partly specified) came in with an IC50 of 1690 nM.
`Fc1ccc([C@H]2CC3CCC(N3)[C@@H]2COc2ccc3c(c2)OCO3)cc1` (stereo partly specified) came in with an IC50 of 2500 nM.
Compound `CN1C2CC[C@@H]1C[C@H](c1ccc(F)cc1)[C@H]2COc1ccc2c(c1)OCO2` displayed an IC50 of 26600 nM. Compared with the last compound, the IC50 is about 11-fold higher.
On the same count and under the same terms, for `CN1C2CC[C@@H]1[C@H](COc1ccc3c(c1)OCO3)[C@H](c1ccc(F)cc1)C2` the value was 2920 nM.
Still for that read-out and setting: then `CN1C2CC[C@@H]1[C@@H](COc1ccc3c(c1)OCO3)[C@H](c1ccc(F)cc1)C2`, with 27600 nM; and `CN1C2CC[C@@H]1C[C@H](c1ccc(F)cc1)[C@@H]2COc1ccc2c(c1)OCO2`, with 5300 nM; and `CN1C2CC[C@@H]1C[C@@H](c1ccc(F)cc1)[C@@H]2COc1ccc2c(c1)OCO2`, with 123 nM.
Still for that read-out and setting: then `CN1C2CC[C@@H]1[C@@H](COc1ccc3c(c1)OCO3)[C@@H](c1ccc(F)cc1)C2`, with 12400 nM; and `Fc1ccc([C@H]2CC3CCC(N3)[C@H]2COc2ccc3c(c2)OCO3)cc1` (stereo in doubt; 4a), with 37400 nM.
In the case of `Fc1ccc([C@@H]2CC3CCC(N3)[C@H]2COc2ccc3c(c2)OCO3)cc1` (stereo in doubt; 4c), the IC50 was 14.4 nM. Against the preceding compound, the IC50 is about 2600-fold lower.
The compound `Fc1ccc([C@@H]2CC3CCC(N3)[C@H]2COc2ccc3c(c2)OCO3)cc1` (stereo in doubt; 4d) displayed an IC50 of 17300 nM.
On the same count and under the same terms, for `Fc1ccc([C@H]2CC3CCC(N3)[C@H]2COc2ccc3c(c2)OCO3)cc1` (stereo in doubt; 4f) the value was 1990 nM.

A further experiment has as its target Sodium-dependent dopamine transporter (Rattus norvegicus, UniProt P23977). In words: Displacement of [3H]WIN-35428(0.5 nM) from Dopamine transporter. Put shortly: as §1
Compound `Fc1ccc([C@@H]2CC3CCC(N3)[C@@H]2COc2ccc3c(c2)OCO3)cc1` (stereo partly specified) had an IC50 of 27.6 nM.
For `Fc1ccc([C@H]2CC3CCC(N3)[C@@H]2COc2ccc3c(c2)OCO3)cc1` (stereo partly specified), the IC50 worked out at 142 nM. Against the preceding compound, the IC50 is about 5.1-fold higher.
As for `CN1C2CC[C@@H]1C[C@H](c1ccc(F)cc1)[C@H]2COc1ccc2c(c1)OCO2`, the IC50 is 172 nM.
On the same count and under the same terms, for `CN1C2CC[C@@H]1[C@H](COc1ccc3c(c1)OCO3)[C@H](c1ccc(F)cc1)C2` the value was 1500 nM; for `CN1C2CC[C@@H]1[C@@H](COc1ccc3c(c1)OCO3)[C@H](c1ccc(F)cc1)C2`, 1050 nM.
The compound `CN1C2CC[C@@H]1C[C@H](c1ccc(F)cc1)[C@@H]2COc1ccc2c(c1)OCO2` yielded an IC50 of 308 nM.
On the same count and under the same terms, then `CN1C2CC[C@@H]1C[C@@H](c1ccc(F)cc1)[C@@H]2COc1ccc2c(c1)OCO2`, with 3.01 nM; and `CN1C2CC[C@@H]1[C@@H](COc1ccc3c(c1)OCO3)[C@@H](c1ccc(F)cc1)C2`, with 298 nM.
Take `Fc1ccc([C@H]2CC3CCC(N3)[C@H]2COc2ccc3c(c2)OCO3)cc1` (stereo in doubt; 4a): the IC50 worked out at 835 nM.
The same measure, in the same setting: for `Fc1ccc([C@@H]2CC3CCC(N3)[C@H]2COc2ccc3c(c2)OCO3)cc1` (stereo in doubt; 4c) the value was 3.86 nM; for `Fc1ccc([C@@H]2CC3CCC(N3)[C@H]2COc2ccc3c(c2)OCO3)cc1` (stereo in doubt; 4d), 1210 nM; for `Fc1ccc([C@H]2CC3CCC(N3)[C@H]2COc2ccc3c(c2)OCO3)cc1` (stereo in doubt; 4f), 403 nM.

Values taken from ChEMBL document CHEMBL1131114 (J Med Chem, 1998).
